# Source: PubChem BioAssay
# XBP1 UPR activ: adaptive UPR (XBP1) activation | 330,000 tested, 0.33% active | activation, % at 20 µM | AID 463104 | CHO-XBP1 luciferase reporter, IRE1-XBP1 UPR activation, luminescence; percent of tunicamycin response, DMSO as zero;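 active means versus positive control, 20 µM dose yields 30% or more activation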
#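 incubation = overnight seeding at 37 °C, 6 h compound treatment at 37 °C | assay system = CHO-XBP1 cells stably carrying IRE1-XBP1-driven luciferase reporter | input = 1000 cells per well | detection = luciferase luminescence | dosing = single point, 20 µM final compound, 1% DMSO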
# CHOP UPR activ: apoptotic UPR (CHOP) activation. CHO-CHOP luciferase reporter, luminescence; percent of tunicamycin response over DMSO baseline. activation, % at 10 µM. 330,000 tested, 0.34% active;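 active means at 10 µM dose, activation of 40% or more, normalized to positive control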
#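 Test system: CHO CHOP reporter cells. Input: 500 CHO-CHOP cells per well. Medium: F12 with 10% FBS. Technique: luciferase luminescence. Measure: percent activation relative to tunicamycin control. Dosing: 10 µM compound, 0.5% DMSO. Timing: 16-18 h cell attachment, then 6 h compound exposure, 37 °C.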
# CHOP inh: blocks CHOP induction under ER stress; CHO-K1 CHOP-promoter luciferase, tunicamycin-induced, 15-18 h; inhibition, % at 10 µM; 220,000 tested, 3.8% active; AID 2732;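 active means compounds that reduced the stress-induced luciferase reporter signal by more than about 70% of percent inhibition, limit read from the data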
# NR3A LBD binder: modulators (binders) of human NR3A ligand-binding domain | NR3A LBD differential scanning fluorimetry, Tm shift; 0% = protein alone, 100% = glycine-bound protein | Tm shift relative to glycine control, % at 25 µM | 340,000 tested, 2.5% active | AID 1259313;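 active means melting temperature shift of at least 10% of the positive control shift, at one fixed dose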
# MPTP block: permeability transition pore inhibition; isolated mouse mitochondria, Ca2+ swelling absorbance, 30 min; AID 602449; 360,000 tested, 1.4% active; inhibition, % at 10 µM;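 active means inhibition of 50% or more, scaled per plate between neutral and stimulator controls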
# aDG glyco act: alpha-DG glycosylation activation | Pro5-aDG cells, alpha-DG glycosylation AlphaScreen (IIH6); 0% Pro5, 100% B10-LARGE cell signal | activation, % at 10 µM | 360,000 tested, 0.22% active;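 active means activation of at least 8% versus controls, or a plate z-score of at least 8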;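 further: Pro5 are CHO cells carrying HIG-tagged alpha-DG that lacks glycosylation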
# CHOP UPR conf: confirmation of apoptotic unfolded protein response (CHOP) activators | shares compounds with CHOP UPR activ | CHO-CHOP cells, CHOP-luciferase reporter luminescence; percent of tunicamycin response, DMSO as zero | activation, % at 10 µM | 1,000 tested, 64% active; in the data active means activation above about 33%
# Hits are given with their value; - = inactive; . = no result shown. Most compounds without a hit are left out; they make up all but 5.6% or so of the library.
SMILES,XBP1 UPR activ,CHOP UPR activ,CHOP inh,NR3A LBD binder,MPTP block,aDG glyco act,CHOP UPR conf
O=C1CSC(=Nc2ccccc2)N1Cc1ccccc1,-,-,-,-,-,-,.
CC1=CC(=O)C=C(C)C1=NOC(=O)c1cccc([N+](=O)[O-])c1,-,46,-,-,-,-,-
Cc1ccc(CNC(=O)CN(C)C2=NS(=O)(=O)c3ccccc32)cc1,-,-,.,-,-,-,.
Cc1ccc(CNC(=O)CN(C(=O)C2(C)CC(=O)N=C3C=CC=CN32)c2ccccc2)cc1 (stereo not given),-,-,.,-,-,-,.
Cc1coc2c1C(=O)C(=O)c1c-2ccc2c(C)cccc12,-,62,-,-,-,-,37
C[C@H](CO)N1C[C@H](C)[C@@H](CN(C)Cc2ccccc2)Oc2c(NS(=O)(=O)c3cn(C)cn3)cccc2C1=O,-,-,.,-,-,-,.
CN(C(=O)CSc1cc(C(=O)c2nccn2C)c2ccccc2n1)c1ccccc1,-,95,-,-,-,-,94
CCC(C)c1ccc(NC(=O)COC(=O)c2nc3nccc(C)n3n2)cc1 (stereo not given),-,-,-,-,-,-,.
COc1cc2c(cc1NC(=O)COC(=O)c1ccccc1)oc1ccccc12,-,-,-,.,.,.,.
Cc1csc(C(=O)O)c1NC(=O)c1cccc([N+](=O)[O-])c1,-,-,-,-,-,-,.
CC1=CC(=O)C2(C)C(C)=C(C)C12C (stereo not given),.,.,.,.,-,-,.
COc1cccc(C2=NOC(C(=O)Nc3cc(C)on3)C2)c1 (stereo not given),-,-,-,-,-,-,.
CC(C)c1ccc(NC(=O)/C(C#N)=C/c2ccncc2)cc1,-,59,.,-,-,-,97
N#Cc1c(N)c(C(=O)c2ccccc2)n2c1CCC2,-,54,-,-,-,-,-
O=S(=O)(CCSc1nc2ccccc2s1)c1nc2ccccc2s1,-,108,-,-,-,-,154
O=C(NCCc1ccccc1)c1coc(=O)c(Br)c1,-,105,.,-,-,-,73
O=C1C2CC=CCC2C(=O)N1c1ccc(NCCc2ccc(Cl)cc2)c([N+](=O)[O-])c1 (stereo not given),-,46,-,-,-,-,-
Fc1ccc(Nc2ncnc3sccc23)cc1,-,-,.,-,-,-,.
CCC(=O)Nc1ccc(C(=O)Cn2ncc(Cl)c(Cl)c2=O)cc1,-,63,-,-,-,-,74
COc1ccccc1-c1cc(C(F)(F)F)nc(S(=O)(=O)CCCC(=O)N2CCCCC2C)n1 (stereo not given),-,279,.,-,-,-,192
Cc1cc(N/N=C/c2ccc(F)cc2)nc(-n2nc(C)cc2C)n1,-,73,90,-,-,-,-
COc1ccc(-c2cc(-c3ccc(OC)cc3)[nH]n2)cc1,-,-,-,-,-,-,.
CCCn1c(CC)nc([N+](=O)[O-])c1S(=O)(=O)c1ccccc1,-,104,-,-,-,-,71
C/C(=N\NC(=O)c1ccc(Cl)c(Cl)c1)c1ccccn1,-,367,.,.,-,-,322
Cc1cnc(NC(=O)c2nn(C)cc2[N+](=O)[O-])s1,-,-,-,-,-,-,.
SMILES,XBP1 UPR activ,CHOP UPR activ,CHOP inh,NR3A LBD binder,MPTP block,aDG glyco act,CHOP UPR conf
CN(C)S(=O)(=O)c1ccc(C(=O)OCC(=O)N2CC3(C)CC2CC(C)(C)C3)cc1 (stereo not given),-,-,.,-,-,-,.
COc1ccc(OCCN2CCC(C(=O)NC(c3ccsc3)c3ccccc3C)CC2)cc1 (stereo not given),.,.,.,.,-,-,.
Cc1ccnc(NC(=O)C2CC(=O)N(c3ccc4c(c3)OCCO4)C2)c1 (stereo not given),-,-,.,-,-,-,.
Clc1ccc(-c2nc(-c3ccccn3)no2)cc1Cl,-,-,-,-,-,-,.
O=C(Nc1cccc(Cl)c1)OCc1cn(-c2ccc(Cl)cc2)nn1,-,-,-,-,-,-,.
C=C1CC(COc2ccc3c(C)c(Cl)c(=O)oc3c2)(c2ccccc2)OC1=O (stereo not given),.,.,.,-,-,-,.
Cn1nc(-c2ccccc2)cc1NC(=O)c1ccccc1,-,-,.,-,-,-,.
